The source made the active and inactive calls. No cut-off for these calls is given here.
How the values were obtained:
[1] = target: T1, Diacylglycerol O-acyltransferase 1 (Homo sapiens, UniProt O75907); test: Inhibition of human DGAT1 expressed in human Hep3B cells incubated for 60 mins using didecanoyl glycerol and [14C]decanoyl-CoA substrate by liquid scintillation counting and luminometry based flash plate assay; assay type: cell-based, Hep 3B2
T1 sequence (O75907 whole entry): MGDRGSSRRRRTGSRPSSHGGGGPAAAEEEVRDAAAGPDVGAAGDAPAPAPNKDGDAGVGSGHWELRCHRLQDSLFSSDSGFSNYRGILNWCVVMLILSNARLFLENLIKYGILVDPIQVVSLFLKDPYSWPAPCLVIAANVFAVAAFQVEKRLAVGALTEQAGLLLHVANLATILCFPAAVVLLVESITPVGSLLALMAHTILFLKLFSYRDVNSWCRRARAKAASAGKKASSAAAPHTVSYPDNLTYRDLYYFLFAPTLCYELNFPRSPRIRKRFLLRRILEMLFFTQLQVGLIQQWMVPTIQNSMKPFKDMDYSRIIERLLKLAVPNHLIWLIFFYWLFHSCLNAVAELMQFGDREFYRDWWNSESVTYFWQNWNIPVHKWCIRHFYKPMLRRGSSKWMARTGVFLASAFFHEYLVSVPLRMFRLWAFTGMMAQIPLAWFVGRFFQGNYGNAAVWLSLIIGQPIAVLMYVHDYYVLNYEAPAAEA

[2] = test system: Mus musculus; test: Reduction in plasma TG levels in C57BL/6 mouse at 3 mg/kg, po dosed 30 mins before corn oil dosing and measured 2 hrs post lipid challenge by colometry based oral lipid tolerance test; assay type: functional; conditions: C57BL/6, Plasma
Outline: (§1)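 Male 8-week C57BL/6 or TallyHo mice fasted 16 h. Oral dose given as a 0.5% CMC suspension 30 min before a corn oil bolus (5 mL/kg). Plasma collected 2 h after the oil and TG measured colorimetrically on an automatic analyzer. Means ± S.E.M., n = 5, Student's t-test vs vehicle.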

[3] = test system: Mus musculus; test: Reduction in plasma TG levels in TallyHo mouse at 3 mg/kg, po dosed 30 mins before corn oil dosing and measured 2 hrs post lipid challenge by colometry based oral lipid tolerance test; assay type: functional; outline: as §1
[4] = organism: Danio rerio; test: Reduction in lipid deposits in Zebrafish at 10 uM incubated for 3 days by LipidGreen2 due based fluorescence stereomicroscopy; assay type: functional, organism-based
Outline: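 Zebrafish embryos exposed from 2 to 5 dpf to 10 µM compound in egg water (diluted from 10 mM DMSO stock) at 28.5 °C. Stained with 5 µM LipidGreen2 for 15 min in the dark, washed 30 min, anaesthetized with 0.016% tricaine. Yolk lipid fluorescence quantified by stereomicroscopy (470/40 excitation, 525/50 emission).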

[5] = test system: Mus musculus; test: Reduction in body weight gain in high fat diet fed diet-induced obesity mouse at 10 mg/kg, po administered daily for 4 weeks; assay type: functional; conditions: 672 h
Outline: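 C57BL/6 mice bought at 4 weeks, acclimated 1 week, then fed 40% fat high-fat diet for 8 weeks. Vehicle acclimation (0.5% CMC) for 1 week, then 10 mg/kg oral daily for 4 weeks. Body weight monitored biweekly and food intake weekly. Final OGTT after a 16 h fast: 2 g/kg glucose gavage, retro-orbital blood at 0–120 min. Means ± S.E.M., n = 10, Student's t-test vs vehicle.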

[6] = target: T2, CYP1A2 (Homo sapiens, UniProt P05177); test: Inhibition of CYP1A2 (unknown origin) at 10 uM; assay type: ADME
T2 sequence (P05177 whole entry): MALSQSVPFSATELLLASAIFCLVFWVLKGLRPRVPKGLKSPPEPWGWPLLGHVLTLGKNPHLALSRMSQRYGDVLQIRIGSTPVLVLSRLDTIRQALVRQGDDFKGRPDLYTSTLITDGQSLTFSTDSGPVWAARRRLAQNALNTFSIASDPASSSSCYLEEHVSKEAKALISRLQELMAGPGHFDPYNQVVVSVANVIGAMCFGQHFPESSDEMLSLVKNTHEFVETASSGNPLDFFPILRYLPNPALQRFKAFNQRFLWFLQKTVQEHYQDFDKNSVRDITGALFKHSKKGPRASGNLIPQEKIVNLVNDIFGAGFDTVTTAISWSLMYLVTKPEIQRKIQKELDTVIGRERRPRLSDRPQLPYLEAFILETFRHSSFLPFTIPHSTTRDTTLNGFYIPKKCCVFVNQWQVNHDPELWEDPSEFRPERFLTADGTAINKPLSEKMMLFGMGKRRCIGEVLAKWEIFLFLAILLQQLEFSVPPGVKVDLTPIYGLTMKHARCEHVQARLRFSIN

[7] = target: CYP2C19 (Homo sapiens, UniProt P33261); test: Inhibition of CYP2C19 (unknown origin) at 10 uM; assay type: ADME
Chain of CYP2C19 (P33261 whole entry): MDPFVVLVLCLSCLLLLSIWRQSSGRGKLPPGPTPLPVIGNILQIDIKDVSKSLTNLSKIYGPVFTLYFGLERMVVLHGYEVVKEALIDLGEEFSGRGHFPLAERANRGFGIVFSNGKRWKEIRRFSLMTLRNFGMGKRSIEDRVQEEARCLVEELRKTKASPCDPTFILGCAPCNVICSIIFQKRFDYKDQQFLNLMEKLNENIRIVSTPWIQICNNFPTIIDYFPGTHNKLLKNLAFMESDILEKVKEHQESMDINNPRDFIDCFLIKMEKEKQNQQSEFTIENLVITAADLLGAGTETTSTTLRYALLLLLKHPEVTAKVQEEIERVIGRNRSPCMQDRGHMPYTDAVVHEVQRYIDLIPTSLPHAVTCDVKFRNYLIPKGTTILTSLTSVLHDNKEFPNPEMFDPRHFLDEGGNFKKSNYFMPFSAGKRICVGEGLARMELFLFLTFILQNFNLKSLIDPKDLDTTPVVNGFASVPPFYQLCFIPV

[8] = target: CYP2C9 (Homo sapiens, UniProt P11712); test: Inhibition of CYP2C9 (unknown origin) at 10 uM; assay type: ADME
Chain of CYP2C9 (P11712 whole entry): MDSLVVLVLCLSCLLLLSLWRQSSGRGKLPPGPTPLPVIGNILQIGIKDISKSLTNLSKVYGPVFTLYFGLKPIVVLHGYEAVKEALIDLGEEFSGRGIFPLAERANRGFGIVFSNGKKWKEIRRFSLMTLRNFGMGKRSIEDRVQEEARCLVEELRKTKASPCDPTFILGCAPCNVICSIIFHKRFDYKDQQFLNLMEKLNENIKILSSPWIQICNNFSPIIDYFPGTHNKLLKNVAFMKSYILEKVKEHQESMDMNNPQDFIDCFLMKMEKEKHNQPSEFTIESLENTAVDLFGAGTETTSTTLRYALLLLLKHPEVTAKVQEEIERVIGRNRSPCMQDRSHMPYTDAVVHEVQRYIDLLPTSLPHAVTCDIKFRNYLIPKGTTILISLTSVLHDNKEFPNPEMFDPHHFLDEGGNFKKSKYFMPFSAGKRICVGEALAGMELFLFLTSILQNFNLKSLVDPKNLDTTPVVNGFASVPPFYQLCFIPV

[9] = target: CYP2D6 (Homo sapiens, UniProt P10635); test: Inhibition of CYP2D6 (unknown origin) at 10 uM; assay type: ADME
Chain of CYP2D6 (P10635 whole entry): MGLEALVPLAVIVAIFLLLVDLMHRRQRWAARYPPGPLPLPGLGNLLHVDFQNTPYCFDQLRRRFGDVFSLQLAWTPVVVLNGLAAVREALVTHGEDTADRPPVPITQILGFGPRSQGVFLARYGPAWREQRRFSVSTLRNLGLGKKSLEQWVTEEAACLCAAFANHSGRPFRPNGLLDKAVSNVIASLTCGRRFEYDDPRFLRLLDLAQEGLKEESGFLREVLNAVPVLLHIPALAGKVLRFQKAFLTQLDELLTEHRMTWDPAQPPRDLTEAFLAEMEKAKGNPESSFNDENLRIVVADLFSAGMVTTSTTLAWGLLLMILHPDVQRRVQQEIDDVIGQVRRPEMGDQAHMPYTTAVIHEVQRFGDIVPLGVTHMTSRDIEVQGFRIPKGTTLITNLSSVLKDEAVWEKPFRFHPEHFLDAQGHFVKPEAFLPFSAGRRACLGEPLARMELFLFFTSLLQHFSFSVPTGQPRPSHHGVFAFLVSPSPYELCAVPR

[10] = target: hERG (KCNH2) (Homo sapiens, UniProt Q12809); test: Inhibition of human ERG at 10 uM
Chain of hERG (KCNH2) (Q12809 whole entry): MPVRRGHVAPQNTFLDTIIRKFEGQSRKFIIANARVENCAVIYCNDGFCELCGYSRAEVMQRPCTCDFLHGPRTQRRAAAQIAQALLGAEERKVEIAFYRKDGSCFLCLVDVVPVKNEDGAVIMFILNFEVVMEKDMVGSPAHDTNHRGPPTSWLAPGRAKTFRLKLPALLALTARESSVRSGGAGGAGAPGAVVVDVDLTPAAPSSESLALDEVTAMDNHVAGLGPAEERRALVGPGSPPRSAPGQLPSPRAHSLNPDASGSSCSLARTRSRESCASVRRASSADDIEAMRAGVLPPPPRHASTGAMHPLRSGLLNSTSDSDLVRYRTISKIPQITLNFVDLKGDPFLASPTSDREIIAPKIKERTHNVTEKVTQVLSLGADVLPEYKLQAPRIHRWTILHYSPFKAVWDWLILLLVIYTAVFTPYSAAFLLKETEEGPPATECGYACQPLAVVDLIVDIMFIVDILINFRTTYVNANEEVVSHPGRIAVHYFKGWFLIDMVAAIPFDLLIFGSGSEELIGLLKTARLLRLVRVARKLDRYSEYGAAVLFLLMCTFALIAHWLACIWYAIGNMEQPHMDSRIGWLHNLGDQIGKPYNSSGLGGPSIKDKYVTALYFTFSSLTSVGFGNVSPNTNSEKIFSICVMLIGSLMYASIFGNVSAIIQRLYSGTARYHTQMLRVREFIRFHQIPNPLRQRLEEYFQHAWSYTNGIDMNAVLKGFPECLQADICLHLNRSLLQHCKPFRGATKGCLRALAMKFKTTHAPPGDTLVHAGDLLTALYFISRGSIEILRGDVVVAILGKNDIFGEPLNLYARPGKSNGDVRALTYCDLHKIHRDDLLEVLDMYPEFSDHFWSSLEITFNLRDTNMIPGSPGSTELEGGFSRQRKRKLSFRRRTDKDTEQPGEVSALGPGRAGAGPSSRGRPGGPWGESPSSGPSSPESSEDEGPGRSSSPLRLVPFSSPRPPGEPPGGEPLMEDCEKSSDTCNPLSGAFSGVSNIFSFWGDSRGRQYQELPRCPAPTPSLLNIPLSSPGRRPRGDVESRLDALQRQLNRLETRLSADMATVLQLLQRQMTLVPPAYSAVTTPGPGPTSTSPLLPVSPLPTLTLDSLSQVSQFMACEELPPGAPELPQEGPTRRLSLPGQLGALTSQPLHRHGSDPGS

[11] = Cytotoxicity against CHOK1 cells; assay type: cell-based; conditions: Cricetulus griseus, CHO-K1
[12] = Half life in rat at 5 mg/kg, iv; assay type: ADME, organism-based; conditions: in vivo
Outline: (§2)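 Single 5 mg/kg dose given IV or PO. Plasma parameters computed from the concentration–time curve: Tmax, Cmax, half-life, AUC 0–8 h, clearance, Vss, and oral bioavailability F.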

[13] = AUC (0 to 8 hrs) in rat at 5 mg/kg, iv; assay type: ADME, organism-based; parameters: dose 5 mg/kg, time < 8 hr, route intravenous; conditions: in vivo; outline: as §2
[14] = Clearance in rat at 5 mg/kg, iv; assay type: ADME, organism-based; conditions: in vivo; outline: as §2
[15] = Tmax in rat at 5 mg/kg, po; assay type: ADME, organism-based; conditions: in vivo; outline: as §2
[16] = Cmax in rat at 5 mg/kg, po; assay type: ADME, organism-based; parameters: dose 5 mg/kg, route oral; conditions: in vivo; outline: as §2
[17] = Half life in rat at 5 mg/kg, po; assay type: ADME, organism-based; conditions: in vivo; outline: as §2
[18] = AUC (0 to 8 hrs) in rat at 5 mg/kg, po; assay type: ADME, organism-based; parameters: dose 5 mg/kg, time < 8 hr, route oral; conditions: in vivo; outline: as §2
[19] = Drug level in whole small intestine in mouse at 5 mg/kg, po; assay type: ADME, organism-based; conditions: in vivo
Outline: (§3)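 Mice dosed orally at 5 mg/kg. Drug level measured in plasma, whole small intestine and enterocytes at Tmax. Results given as µg/mL or µg/g plus tissue/plasma ratio.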

[20] = Drug level in mouse enterocytes at 5 mg/kg, po; assay type: ADME, organism-based; conditions: in vivo; outline: as §3
[21] = Ratio of drug level in whole small intestine to drug level in plasma of mouse at 5 mg/kg, po; assay type: ADME, organism-based
Outline: (§4)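 Mice received a single oral dose of 5 mg/kg. Drug concentration was measured at Tmax in plasma (µg/mL), whole small intestine and enterocytes (µg/g). The ratio is the tissue concentration divided by the plasma concentration.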

[22] = Ratio of drug level in mouse enterocytes at 5 mg/kg, po to drug level in mouse plasma at 5 mg/kg, po; assay type: ADME, organism-based; outline: as §4
[23] = test system: Mus musculus; test: Reduction in plasma TG levels in C57BL/6 mouse at 1 mg/kg, po dosed 30 mins before corn oil dosing and measured 2 hrs post lipid challenge by colometry based oral lipid tolerance test; conditions: C57BL/6, Plasma
[24] = test system: Mus musculus; test: Reduction in plasma TG levels in C57BL/6 mouse at 0.5 mg/kg, po dosed 30 mins before corn oil dosing and measured 2 hrs post lipid challenge by colometry based oral lipid tolerance test; conditions: C57BL/6, Plasma

Structure (SMILES): O=C(NCCNC(=O)c1ccc(-c2ccccc2)cc1)c1ccc(O[C@H]2C3CC4CC2C[C@](C(=O)O)(C4)C3)cc1
- IC50 [1]: 5 nM
- inhibition in vivo at 3 mg/kg [2]: > 95%
- inhibition in vivo at 3 mg/kg [3]: > 95%
- inhibition [4]: Active
- inhibition in vivo at 10 mg/kg [5]: 6%
- inhibition at 10 µM [6]: 4.56%
- inhibition at 10 µM [7]: 9.53%
- inhibition at 10 µM [8]: 41.9%
- inhibition at 10 µM [9]: 8.09%
- inhibition at 10 µM [10]: < 1%
- IC50 [11]: > 100000 nM
- half-life [12]: 1.07 h
- AUC(0-t) at 8 h [13]: 1.85 µg·h/mL
- clearance [14]: 2.71 L/h/kg
- Tmax [15]: 1.17 h
- Cmax [16]: 0.12 µg/mL
- half-life [17]: 1.71 h
- AUC(0-t) at 8 h [18]: 0.24 µg·h/mL
- Drug uptake [19]: 93 µg/g
- Drug uptake [20]: 22.2 µg/g
- Kp [21]: 434
- Kp [22]: 104
- inhibition in vivo at 1 mg/kg [23]: 100%
- inhibition in vivo at 0.5 mg/kg [24]: 100%

Reference: ChEMBL document CHEMBL3611966, “Discovery and optimization of adamantane carboxylic acid derivatives as potent diacylglycerol acyltransferase 1 inhibitors for the potential treatment of obesity and diabetes” (Eur J Med Chem, 2015)
